Measurements taken from ChEMBL document CHEMBL4024779, “Novel Terminal Bipheny-Based Diapophytoene Desaturases (CrtN) Inhibitors as Anti-MRSA/VISR/LRSA Agents with Reduced hERG Activity” (J Med Chem, 2018).
Numbering of substitutions follows the chain as printed. Activity calls are given as the source filed them. The rule behind the calls is not given here.

How the values were obtained:
HepG2 = assay: Cytotoxicity against human HepG2 cells after 43 hrs by Alamar blue dye-based fluorescence assay; type: cell-based; conditions: HepG2, 43 h
Staphylococcus aureus [1] = assay: Chemo-sensitization activity in human whole blood infected with compound-pre-treated non-pigmented Staphylococcus aureus Newman strain assessed as whole blood-induced bacterial killing by measuring survival rate at 1 uM after 6 hrs by serial dilution method (reference value: 13.3%); type: functional
Staphylococcus aureus [2] = assay: In vivo anti-virulence activity against Staphylococcus aureus Newman infected in BALB/c mouse model assessed as reduction in bacterial load in heart at 0.4 mg bid for 4.5 days administered intraperitoneally 24 hrs prior to infection by serial dilution method; type: functional, organism-based
How it was run: (§1)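 Mice (n=10 per group) got 2.3 × 10^7 CFU S. aureus Newman by retro-orbital injection. Compound was given intraperitoneally b.i.d., either 24 h before infection (4.5 d) or 6 h after infection (3.5 d). Mice were sacrificed after 4.5 d and CFU counted in kidneys and hearts. Groups were compared by two-tailed Mann-Whitney test.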

Staphylococcus aureus [3] = assay: In vivo anti-virulence activity against Staphylococcus aureus Newman infected in BALB/c mouse model assessed as reduction in bacterial load in heart at 0.4 mg bid for 3.5 days administered intraperitoneally 6 hrs post infection by serial dilution method; type: functional, organism-based; how it was run: as §1
[4] = biological target: T1, 4,4'-diapophytoene desaturase (4,4'-diaponeurosporene-forming) (Staphylococcus aureus (strain Newman), UniProt O07855); assay: Inhibition of CrtN in Staphylococcus aureus Newman after 12 resistant development passages under 0.15% v/v H2O2 assessed as reduction in staphyloxanthin levels under IC90 level after 48 hrs by spectrophotometric method-based pigment inhibition assay; design: species or system Staphylococcus aureus subsp. aureus str. Newman
T1 sequence (O07855 whole entry): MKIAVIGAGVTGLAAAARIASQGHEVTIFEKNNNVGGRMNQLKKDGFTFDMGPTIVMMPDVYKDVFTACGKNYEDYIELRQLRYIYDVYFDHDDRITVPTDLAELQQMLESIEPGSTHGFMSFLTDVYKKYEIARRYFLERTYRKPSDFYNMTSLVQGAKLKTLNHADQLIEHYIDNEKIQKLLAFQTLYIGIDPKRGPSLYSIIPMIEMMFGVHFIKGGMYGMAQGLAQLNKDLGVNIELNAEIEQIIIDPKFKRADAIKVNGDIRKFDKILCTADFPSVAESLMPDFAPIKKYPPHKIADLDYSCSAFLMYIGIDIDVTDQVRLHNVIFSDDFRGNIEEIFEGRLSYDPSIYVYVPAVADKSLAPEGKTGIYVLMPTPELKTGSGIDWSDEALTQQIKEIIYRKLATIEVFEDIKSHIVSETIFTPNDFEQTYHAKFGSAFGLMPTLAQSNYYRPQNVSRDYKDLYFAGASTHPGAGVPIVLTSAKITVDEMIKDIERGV

Staphylococcus aureus [5] = assay: In vivo anti-virulence activity against Staphylococcus aureus Newman infected in BALB/c mouse model assessed as reduction in bacterial load in kidneys at 0.4 mg bid for 3.5 days administered intraperitoneally 6 hrs post infection by serial dilution method; type: functional, organism-based; how it was run: as §1
Liver = assay: In-vitro intrinsic clearance in human liver microsomes at 2 uM after 60 mins in presence of NADPH by LC-MS/MS method; type: ADME, microsome; conditions: 1 h
Staphylococcus aureus [6] = assay: Antibacterial activity against methicillin-resistant Staphylococcus aureus NRS271 assessed as change in bacterial growth at 0.2 mM […]; type: functional
Staphylococcus aureus [7] = assay: In vivo anti-virulence activity against Staphylococcus aureus Newman infected in BALB/c mouse model assessed as reduction in bacterial load in kidneys at 0.1 mg bid for 4.5 days administered intraperitoneally 24 hrs prior to infection by serial dilution method; type: functional, organism-based; how it was run: as §1
[8] = Inhibition of CrtN in methicillin-resistant Staphylococcus aureus NRS271 assessed as reduction in staphyloxanthin levels after 48 hrs by spectrophotometric method-based pigment inhibition assay
[9] = system: Trichophyton mentagrophytes; assay: In vitro antifungal activity against Trichophyton mentagrophytes after 7 days by serial dilution method; type: functional; conditions: 168 h
[10] = biological target: T2, 4,4'-diapophytoene desaturase (4,4'-diaponeurosporene-forming) (Staphylococcus aureus (strain MW2), UniProt Q8NUQ6); assay: Inhibition of CrtN in methicillin-resistant Staphylococcus aureus USA400 MW2 assessed as reduction in staphyloxanthin levels after 48 hrs by spectrophotometric method-based pigment inhibition assay; design: species or system Staphylococcus aureus subsp. aureus MW2
T2 sequence (Q8NUQ6 whole entry): T1 sequence (O07855 whole entry) with R500Q

Staphylococcus aureus [11] = assay: In vivo anti-virulence activity against methicillin-resistant Staphylococcus aureus Mu50 infected in BALB/c mouse model assessed as reduction in bacterial load in kidneys at 0.1 mg bid for 3.5 days administered intraperitoneally 6 hrs post infection by serial dilution method; type: functional; design: scale not given: the % may be the effect or the level left
How it was run: (§2)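 Mice (n=10 per group) infected retro-orbitally with S. aureus Mu50 (1.1 × 10^9 or 1.3 × 10^9 CFU) or NRS271 (2.3 × 10^8 CFU). Compound given i.p. b.i.d., either 6 h after infection for 3.5 d or 24 h before infection for 4.5 d. Mice killed after 4.5 d; log10 CFU per organ counted in kidneys and hearts. Two-tailed Mann−Whitney test.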

Staphylococcus aureus [12] = assay: Antibacterial activity against Staphylococcus aureus Newman derived after 12 passage by broth dilution method; type: functional
Staphylococcus aureus [13] = assay: In vivo anti-virulence activity against methicillin-resistant Staphylococcus aureus NRS271 infected in BALB/c mouse model assessed as reduction in bacterial load in kidneys at 0.4 mg bid for 3.5 days administered intraperitoneally 6 hrs post infection by serial dilution method; type: functional; design: scale not given: the % may be the effect or the level left; how it was run: as §2
Trichophyton verrucosum = assay: In vitro antifungal activity against Trichophyton verrucosum after 7 days by serial dilution method; type: functional; conditions: 168 h
Nannizzia gypsea = assay: In vitro antifungal activity against Microsporum gypseum after 7 days by serial dilution method; type: functional; conditions: 168 h
Trichophyton rubrum = assay: In vitro antifungal activity against Trichophyton rubrum after 7 days by serial dilution method; type: functional; conditions: 168 h
Staphylococcus aureus [14] = assay: In vivo anti-virulence activity against methicillin-resistant Staphylococcus aureus Mu50 infected in BALB/c mouse model assessed as reduction in bacterial load in heart at 0.1 mg bid for 3.5 days administered intraperitoneally 6 hrs post infection by serial dilution method; type: functional; design: scale not given: the % may be the effect or the level left
How it was run: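 Mice were challenged with 1.3 × 10^9 CFU Mu50. Compound was given intraperitoneally, either 24 h before or 6 h after infection. Log10 CFU was counted in kidneys and hearts.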

Staphylococcus aureus [15] = assay: In vivo anti-virulence activity against methicillin-resistant Staphylococcus aureus Mu50 infected in BALB/c mouse model assessed as reduction in bacterial load in kidneys at 0.4 mg bid for 3.5 days administered intraperitoneally 6 hrs post infection by serial dilution method; type: functional; design: scale not given: the % may be the effect or the level left; how it was run: as §2

Row | SMILES | IC50 (HepG2) | Activity (Staphylococcus aureus [2]) | Activity (Staphylococcus aureus [3]) | IC50 [4] | Activity (Staphylococcus aureus [5]) | CLH (Liver) | Activity (Staphylococcus aureus [6]) | Activity (Staphylococcus aureus [7]) | IC50 [8] | MIC80 [9] | IC50 [10] | Activity (Staphylococcus aureus [11]) | IC90 (Staphylococcus aureus [12]) | Activity (Staphylococcus aureus [13]) | MIC80 (Trichophyton verrucosum) | MIC80 (Nannizzia gypsea) | MIC80 (Trichophyton rubrum) | Activity (Staphylococcus aureus [14]) | Activity (Staphylococcus aureus [15]) | also measured
1 | CN(C/C=C/c1ccc(-c2ccccc2)cc1)Cc1cccc2cc[nH]c12.Cl | 21900 nM | inactive | inactive | 2.6 nM | inactive | 20 µL/min/mg | inactive | inactive | 10.1 nM | > 64 µg/mL | 8 nM | >95% | 2.6 nM | >95% | > 64 µg/mL | > 64 µg/mL | > 64 µg/mL | >95% | >95% | Activity (Staphylococcus aureus [1]): Active
2 | CN(C/C=C/c1ccc(-c2ccccc2)cc1)Cc1coc2ccccc12.Cl | 106000 nM | Active | Active | 1.8 nM | Active | 1230 µL/min/mg | inactive | Active | 5.6 nM | > 64 µg/mL | 7.9 nM | >95% | 1.8 nM | >95% | > 64 µg/mL | 32 µg/mL | 64 µg/mL | >95% | >95% | survival at 1 µM (Staphylococcus aureus [1]): 1.3%
